Experiment [1] is described as follows: hit retest on RPL19A-GFP reporter strain – cell-based, S. cerevisiae, flow cytometry, cherry picks, mother/daughter gates, confirmation (AID 2270;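 active = GFP response below 50% of the DMSO control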). As to conditions: 3 h, at 10 µM, stronger effect = lower value, 100 = same GFP as DMSO wells. For orientation: In flow cytometry, cells or beads pass a laser one at a time.
Experiment [2] is described as follows: yeast TOR pathway reporter LAP4-GFP change – cell-based, cherry picks, flow cytometry, mother/daughter gates, confirmation (AID 2271;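 active = GFP response above 150% of the DMSO control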;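 also: ratio of sample to DMSO plate mean so 100% equals DMSO level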). As to conditions: S. cerevisiae LAP4-GFP strain, 3 h, at 10 µM, stronger effect = higher value, 100 means same as DMSO control. The method, boiled down:
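System – GFP-fusion yeast strain · Amount – 0.2 OD600 cells · Buffer or medium – SC growth medium · Dosing – single test-compound dose, 10 µM final · Schedule – 3 h treatment at 30 °C with rotation · Detection – GFP by flow cytometry · Read-out – per-gate (all, mother, daughter) GFP response vs DMSO · Benchmarks – positive rapamycin (400 ng/mL), negative DMSO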

Experiment [3] is described as follows: TOR pathway reporter MEP2-GFP, retest of hits – S. cerevisiae, flow cytometry GFP, cherry picks, confirmation (AID 2272;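 active = GFP response above 150% of the DMSO control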;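 also: ratio of well signal to plate DMSO mean so 100% equals DMSO level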). As to conditions: S. cerevisiae MEP2-GFP strain, 3 h, at 10 µM, stronger effect = higher value.
Experiment [4] is described as follows: yeast AGP1-GFP fluorescence change, single-dose – cell-based, flow cytometry, S. cerevisiae, cherry picks, confirmation (AID 2273).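 Also: median GFP channel fluorescence over the whole cell population gate.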 As to conditions: S. cerevisiae AGP1-GFP strain, 3 h, at 10 µM.
Experiment [5] is described as follows: TOR pathway CIT2 reporter hit retest – S. cerevisiae, GFP fusion, cherry picks, mother/daughter gates, confirmation (AID 2274). Particulars: S. cerevisiae CIT2-GFP strain, flow cytometry, 3 h, at 10 µM, stronger effect = higher value.
The mark [6] stands for this setting: measured here: daughter cell gate.
[7] abbreviates: measured here: mother cell gate.
Setting [8] is: measured here: daughter cell gate response.
Setting [9] is: measured here: mother cell gate response.

Active and inactive are the calls of the source.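 The calls were made as follows, unless noted: active = GFP response above 150% of the DMSO level; inconclusive = fewer than 70 events counted for a yeast strain; inactive = the rest.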

The values below come from PubChem BioAssay.

For `CCOc1cc(-c2noc(-c3cccnc3)n2)ccc1OC`, the GFP response vs DMSO in experiment [1] is 95.8% (inactive); in experiment [1] (setting [6]), 94.7%; in experiment [1] (setting [7]), 95%; in experiment [3], 103% (inactive). Further, the GFP response relative to DMSO is 98.9% (inactive) in experiment [2], 99% in experiment [2] (setting [8]) and 100% in experiment [2] (setting [9]). Also, the GFP response, % of DMSO in experiment [4] is 100% (inactive); in experiment [5], 106% (inactive); in experiment [5] (setting [6]), 103%; in experiment [5] (setting [7]), 106%.
On to `Oc1ccc(Cl)cc1-c1cc(-c2ccco2)[nH]n1`, for which the GFP response vs DMSO in experiment [1] is 103% (inactive); in experiment [1] (setting [6]) it was 100%; in experiment [1] (setting [7]), 104%; in experiment [3], 109% (inactive). Further, the GFP response relative to DMSO is 95% (inactive) in experiment [2], 94.1% in experiment [2] (setting [8]) and 96.2% in experiment [2] (setting [9]). Moreover, the GFP response, % of DMSO in experiment [4] is 88.2% (inactive); in experiment [5] it was 102% (inactive); in experiment [5] (setting [6]), 99.7%; in experiment [5] (setting [7]) it was 101%.
Take `CCn1cc(/C=C/c2cc[n+](C)cc2)c2ccccc21`: the GFP response vs DMSO is 105% (inactive) in experiment [1], 101% in experiment [1] (setting [6]), 107% in experiment [1] (setting [7]) and 154% (inactive) in experiment [3]. Also, the GFP response relative to DMSO is 117% (inactive) in experiment [2], 119% in experiment [2] (setting [8]) and 117% in experiment [2] (setting [9]). In addition, the GFP response, % of DMSO in experiment [4] was 108% (inactive).
Turning to `C=CCOc1ccc(C(=O)/C=C2/C(=O)Nc3ccccc32)cc1`, the GFP response vs DMSO in experiment [1] is 97.6% (inactive); in experiment [1] (setting [6]), 93.6%; in experiment [1] (setting [7]) it was 97.2%; in experiment [3], 111% (inactive). For the same compound, the GFP response relative to DMSO in experiment [2] is 113% (inactive); in experiment [2] (setting [8]), 108%; in experiment [2] (setting [9]), 117%. Also, the GFP response, % of DMSO is 112% (inactive) in experiment [4], 95.2% (inactive) in experiment [5], 93.2% in experiment [5] (setting [6]) and 93.4% in experiment [5] (setting [7]).
On to `CCCc1[nH]nc2c1C(c1ccc(Br)s1)C(C#N)=C(N)O2` (stereo not given), for which the GFP response vs DMSO in experiment [1] is 96.2% (inactive); in experiment [1] (setting [6]), 96.7%; in experiment [1] (setting [7]) it was 95.4%; in experiment [3] it was 122% (inactive). Moreover, the values for the GFP response relative to DMSO in experiment [2], in experiment [2] (setting [8]) and in experiment [2] (setting [9]) were 137% (inactive), 136% and 137%, respectively. For the same compound, the GFP response, % of DMSO was 105% (inactive) in experiment [4], 101% (inactive) in experiment [5], 101% in experiment [5] (setting [6]) and 102% in experiment [5] (setting [7]).
For the compound `CCCc1[nH]nc2c1C(c1ccc(OC(=O)N3CCOCC3)cc1)C(C#N)=C(N)O2` (stereo not given), the GFP response vs DMSO is 98.2% (inactive) in experiment [1], 97.1% in experiment [1] (setting [6]), 96.4% in experiment [1] (setting [7]) and 100% (inactive) in experiment [3]. For the same compound, the figures for the GFP response relative to DMSO in experiment [2], in experiment [2] (setting [8]) and in experiment [2] (setting [9]) were 97.9% (inactive), 94.4% and 94%, respectively. Also, the values for the GFP response, % of DMSO in experiment [4] and in experiment [5] were 102% (inactive) and 101% (inactive), respectively.
For the compound `COc1ccc(OC)c(C2C(C(=O)Nc3nc4ccccc4s3)=C(C)NC3=C2C(=O)CCC3)c1` (stereo not given), the GFP response vs DMSO is 102% (inactive) in experiment [1], 78.4% in experiment [1] (setting [6]), 78.4% in experiment [1] (setting [7]) and 109% (inactive) in experiment [3]. Further, the GFP response relative to DMSO was 102% (inactive) in experiment [2], 86.4% in experiment [2] (setting [8]) and 82.9% in experiment [2] (setting [9]). The GFP response, % of DMSO in experiment [4] was 103% (inactive); in experiment [5] it was 103% (inactive); in experiment [5] (setting [6]), 85%; in experiment [5] (setting [7]), 83.7%.
In the case of `O=[N+]([O-])c1ccc(Cl)cc1Sc1ccccn1`, the GFP response vs DMSO in experiment [1] was 105% (inactive); in experiment [1] (setting [6]), 108%; in experiment [1] (setting [7]), 104%; in experiment [3], 112% (inactive). The GFP response relative to DMSO is 94.1% (inactive) in experiment [2], 96% in experiment [2] (setting [8]) and 91.3% in experiment [2] (setting [9]). Further, the GFP response, % of DMSO in experiment [4] is 102% (inactive); in experiment [5] it was 111% (inactive); in experiment [5] (setting [6]), 110%; in experiment [5] (setting [7]) it was 108%.
Turning to `O=[N+]([O-])c1cc(/C=N/O)ccc1Oc1ccccc1Cl`, the GFP response vs DMSO is 76.7% (inactive) in experiment [1], 75.3% in experiment [1] (setting [6]), 70.2% in experiment [1] (setting [7]) and 146% (inactive) in experiment [3]. Also, the GFP response relative to DMSO in experiment [2] is 146% (inactive); in experiment [2] (setting [8]) it was 106%; in experiment [2] (setting [9]), 134%. Also, the values for the GFP response, % of DMSO in experiment [4] and in experiment [5] were 135% (inactive) and 155% (active), respectively.
As for `N=C1S/C(=C\c2ccco2)C(=O)N1c1nccs1`, the GFP response vs DMSO in experiment [1] is 109% (inactive); in experiment [1] (setting [6]), 108%; in experiment [1] (setting [7]) it was 100%; in experiment [3], 112% (inactive). Besides, the GFP response relative to DMSO was 168% (active) in experiment [2], 145% in experiment [2] (setting [8]) and 168% in experiment [2] (setting [9]). The GFP response, % of DMSO is 95.7% (inactive) in experiment [4], 108% (inactive) in experiment [5], 108% in experiment [5] (setting [6]) and 103% in experiment [5] (setting [7]).
For `CC(=O)c1ccc(N2CCN(C(=O)c3ccc(Br)cc3)CC2)c(F)c1`, the GFP response vs DMSO in experiment [1] was 111% (inactive); in experiment [1] (setting [6]) it was 95.4%; in experiment [1] (setting [7]), 110%; in experiment [3], 117% (inactive). Besides, the GFP response relative to DMSO in experiment [2] is 160% (active); in experiment [2] (setting [8]) it was 117%; in experiment [2] (setting [9]), 160%. For the same compound, the GFP response, % of DMSO in experiment [4] is 115% (inactive); in experiment [5] it was 111% (inactive); in experiment [5] (setting [6]) it was 88.1%; in experiment [5] (setting [7]), 104%.
`COCCCN1C(=O)C2C(C(=O)Nc3cc(C)cc(C)c3)C3C=CC2(O3)C1C(=O)NC1CCCCC1` (stereo not given): the GFP response vs DMSO was 100% (inactive) in experiment [1], 101% in experiment [1] (setting [6]), 101% in experiment [1] (setting [7]) and 102% (inactive) in experiment [3]. For the same compound, the GFP response relative to DMSO in experiment [2] was 95% (inactive); in experiment [2] (setting [8]) it was 100%; in experiment [2] (setting [9]), 98.3%. In addition, the GFP response, % of DMSO in experiment [4] is 96.7% (inactive); in experiment [5], 112% (inactive); in experiment [5] (setting [6]), 105%; in experiment [5] (setting [7]) it was 114%.
Consider `O=C(Nc1nc(-c2ccccc2)cs1)c1cccc([N+](=O)[O-])c1`, for which the GFP response vs DMSO in experiment [1] was 102% (inactive); in experiment [1] (setting [6]) it was 100%; in experiment [1] (setting [7]) it was 94.5%; in experiment [3], 105% (inactive). The values for the GFP response relative to DMSO in experiment [2], in experiment [2] (setting [8]) and in experiment [2] (setting [9]) were 101% (inactive), 95.9% and 95.2%, respectively. Besides, the GFP response, % of DMSO was 108% (inactive) in experiment [4] and 98.8% (inactive) in experiment [5].
For the compound `COc1ccc(C(=O)c2nccc3ccccc23)cc1`, the GFP response vs DMSO in experiment [1] is 96.8% (inactive); in experiment [1] (setting [6]) it was 86.1%; in experiment [1] (setting [7]) it was 91.3%; in experiment [3], 96.2% (inactive). For the same compound, the GFP response relative to DMSO was 106% (inactive) in experiment [2], 104% in experiment [2] (setting [8]) and 99.3% in experiment [2] (setting [9]). The results for the GFP response, % of DMSO in experiment [4] and in experiment [5] were 100% (inactive) and 98.3% (inactive), respectively.
As for `O=C(Nc1ccc(F)cc1)c1cc2cc(Cl)ccc2[nH]1`, the GFP response vs DMSO in experiment [1] is 97% (inactive); in experiment [1] (setting [6]) it was 96.9%; in experiment [1] (setting [7]) it was 96.2%; in experiment [3], 100% (inactive). Also, the figures for the GFP response relative to DMSO in experiment [2], in experiment [2] (setting [8]) and in experiment [2] (setting [9]) were 101% (inactive), 97.6% and 94%, respectively. Further, the GFP response, % of DMSO was 102% (inactive) in experiment [4], 99.7% (inactive) in experiment [5] and 92.6% in experiment [5] (setting [7]).
In the case of `Cc1ccc(S(=O)(=O)N(Cc2ccccc2)Cc2ccco2)cc1`, the GFP response vs DMSO in experiment [1] is 102% (inactive); in experiment [1] (setting [6]), 103%; in experiment [1] (setting [7]) it was 104%; in experiment [3] it was 97.8% (inactive). In addition, the GFP response relative to DMSO in experiment [2] was 87.8% (inactive); in experiment [2] (setting [8]) it was 87.9%; in experiment [2] (setting [9]) it was 90.1%. In addition, the GFP response, % of DMSO in experiment [4] was 97.8% (inactive); in experiment [5] it was 106% (inactive); in experiment [5] (setting [6]), 105%; in experiment [5] (setting [7]), 104%.
On to `OCc1ccccc1SSc1ccccc1CO`, for which the GFP response vs DMSO in experiment [1] was 101% (inactive); in experiment [1] (setting [6]) it was 99.2%; in experiment [1] (setting [7]), 98.5%; in experiment [3], 100% (inactive). Also, the GFP response relative to DMSO in experiment [2] is 149% (inactive); in experiment [2] (setting [8]), 137%; in experiment [2] (setting [9]), 156%. Also, the GFP response, % of DMSO in experiment [4] was 104% (inactive); in experiment [5], 103% (inactive); in experiment [5] (setting [6]), 101%; in experiment [5] (setting [7]), 99.8%.
